The values below come from PMC4387010 (Nuclear medicine and biology, 2014).

Like-named read-outs stand apart in the source and are kept apart here.

For data set [1] the following is noted: previously studied radioiodinated α7-nAChR radioligand; cited from earlier work.
The target in data set [2] is α7-nAChR (Mus musculus, UniProt P49582). Briefly: Blockade of [^125I]iodo-ASEM binding in CD-1 mouse brain by s.c. blockers. It is filed as in vivo, CD-1 mice. Particulars: for inhibition of [^125I]iodo-ASEM binding by blocker: SSR180711 2 mg/kg s.c., 180 min post-injection; for reduction of [^125I]iodo-ASEM accumulation in mouse brain by blocker: CB, Hipp, Ctx, Coll, 180 min, P > 0.05 vs vehicle.
Chain of α7-nAChR (Mus musculus, UniProt P49582) (P49582 23-502): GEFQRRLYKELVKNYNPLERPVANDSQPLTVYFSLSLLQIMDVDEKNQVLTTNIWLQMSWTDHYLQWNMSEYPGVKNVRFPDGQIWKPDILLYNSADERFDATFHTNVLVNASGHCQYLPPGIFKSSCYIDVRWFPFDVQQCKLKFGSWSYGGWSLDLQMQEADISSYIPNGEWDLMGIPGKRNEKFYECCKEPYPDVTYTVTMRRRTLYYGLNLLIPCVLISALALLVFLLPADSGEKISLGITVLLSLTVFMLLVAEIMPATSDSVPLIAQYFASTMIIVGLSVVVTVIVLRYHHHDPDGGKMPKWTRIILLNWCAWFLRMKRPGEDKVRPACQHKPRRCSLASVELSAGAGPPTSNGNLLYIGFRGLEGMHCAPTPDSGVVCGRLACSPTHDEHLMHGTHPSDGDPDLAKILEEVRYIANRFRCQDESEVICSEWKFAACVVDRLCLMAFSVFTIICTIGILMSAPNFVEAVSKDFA

In data set [3] the target is α7-nAChR (Rattus norvegicus, UniProt Q05941). Type of data set: binding.
Chain of α7-nAChR (Rattus norvegicus, UniProt Q05941) (Q05941 23-502): as the sequence (P49582 23-502) above, with T402A counted along it
A further data set has as its target α4β2-nAChR (Homo sapiens, UniProt P17787+P43681). It is filed as binding. Conditions: for α7-nAChR Binding selectivity α7/α4β2: ratio of Ki values.
The nature of data set [4]: Regional brain distribution. Conditions: for Regional brain distribution: i.v., mean ± SD (n=3). It is filed as in vivo, CD-1 mice. In a few lines: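 Male CD-1 mice (25–30 g) got the radioiodinated test compound by lateral tail vein: 3 μCi, specific radioactivity 1600 mCi/μmol, in 0.2 mL saline. Mice were killed by cervical dislocation at various times (three per time point). Brains were dissected on ice, and regions were weighed and γ-counted alongside injectate standards. Uptake was expressed as %ID/g tissue.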

In the next data set the target is α3β4-nAChR (Homo sapiens, UniProt P30926+P32297). Type of data set: binding.
Chain of α3β4-nAChR (P32297 32-505): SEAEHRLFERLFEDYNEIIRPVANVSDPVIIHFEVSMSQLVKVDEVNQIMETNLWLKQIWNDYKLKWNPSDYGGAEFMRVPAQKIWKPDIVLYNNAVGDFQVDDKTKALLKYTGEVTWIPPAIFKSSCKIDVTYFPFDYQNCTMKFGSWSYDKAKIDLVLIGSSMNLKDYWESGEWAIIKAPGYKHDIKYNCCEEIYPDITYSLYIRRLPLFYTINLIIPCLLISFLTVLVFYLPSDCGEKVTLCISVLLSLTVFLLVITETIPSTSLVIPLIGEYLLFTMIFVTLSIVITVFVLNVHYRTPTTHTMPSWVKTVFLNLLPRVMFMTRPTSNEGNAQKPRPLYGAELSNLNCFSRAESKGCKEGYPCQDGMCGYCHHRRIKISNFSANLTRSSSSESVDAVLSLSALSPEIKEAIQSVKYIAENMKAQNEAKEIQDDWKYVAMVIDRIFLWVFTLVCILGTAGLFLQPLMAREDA
Chain of α3β4-nAChR (P30926 22-498): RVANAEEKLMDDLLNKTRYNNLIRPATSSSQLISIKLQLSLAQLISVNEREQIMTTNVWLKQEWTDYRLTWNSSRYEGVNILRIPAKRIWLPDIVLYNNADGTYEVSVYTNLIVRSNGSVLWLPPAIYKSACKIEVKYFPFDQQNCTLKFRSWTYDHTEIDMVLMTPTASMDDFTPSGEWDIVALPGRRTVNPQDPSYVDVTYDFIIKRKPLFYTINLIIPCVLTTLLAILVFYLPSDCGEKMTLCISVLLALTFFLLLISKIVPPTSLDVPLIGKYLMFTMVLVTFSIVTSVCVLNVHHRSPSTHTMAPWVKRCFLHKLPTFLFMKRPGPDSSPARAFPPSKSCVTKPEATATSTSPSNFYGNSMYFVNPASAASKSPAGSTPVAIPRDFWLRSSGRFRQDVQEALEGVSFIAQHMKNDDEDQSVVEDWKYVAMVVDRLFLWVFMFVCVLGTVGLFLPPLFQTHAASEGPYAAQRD

Chain of α4β2-nAChR (P17787 26-502): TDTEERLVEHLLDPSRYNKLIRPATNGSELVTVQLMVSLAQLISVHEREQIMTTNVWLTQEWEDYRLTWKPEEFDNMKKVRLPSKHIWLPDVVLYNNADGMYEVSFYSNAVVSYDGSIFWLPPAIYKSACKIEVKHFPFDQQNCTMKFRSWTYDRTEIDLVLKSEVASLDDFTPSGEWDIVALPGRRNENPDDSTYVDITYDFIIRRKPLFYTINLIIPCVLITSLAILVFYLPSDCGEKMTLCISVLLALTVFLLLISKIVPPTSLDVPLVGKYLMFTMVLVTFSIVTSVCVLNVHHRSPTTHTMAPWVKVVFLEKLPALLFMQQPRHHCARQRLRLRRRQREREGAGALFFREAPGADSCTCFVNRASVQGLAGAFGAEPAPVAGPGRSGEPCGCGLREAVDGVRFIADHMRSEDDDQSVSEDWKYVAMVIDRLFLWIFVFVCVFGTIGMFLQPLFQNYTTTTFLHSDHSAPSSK
Chain of α4β2-nAChR (P43681 29-627): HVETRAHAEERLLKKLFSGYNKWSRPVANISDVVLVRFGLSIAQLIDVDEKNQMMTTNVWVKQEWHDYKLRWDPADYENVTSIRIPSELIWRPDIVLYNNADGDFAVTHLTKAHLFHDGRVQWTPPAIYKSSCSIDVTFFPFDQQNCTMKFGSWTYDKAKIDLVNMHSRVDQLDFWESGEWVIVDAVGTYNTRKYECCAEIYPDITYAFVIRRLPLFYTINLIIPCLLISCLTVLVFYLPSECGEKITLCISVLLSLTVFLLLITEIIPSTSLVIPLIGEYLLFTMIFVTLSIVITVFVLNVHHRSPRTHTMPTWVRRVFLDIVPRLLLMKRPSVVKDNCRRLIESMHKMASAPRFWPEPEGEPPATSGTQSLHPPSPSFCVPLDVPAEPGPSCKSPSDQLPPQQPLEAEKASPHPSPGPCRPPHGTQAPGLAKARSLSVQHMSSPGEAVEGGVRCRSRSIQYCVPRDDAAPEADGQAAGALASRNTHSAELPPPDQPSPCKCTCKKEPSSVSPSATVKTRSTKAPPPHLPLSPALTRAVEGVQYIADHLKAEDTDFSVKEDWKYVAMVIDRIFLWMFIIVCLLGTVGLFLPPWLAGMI

On to `[125I]c1occc1-c1cnc2c(c1)C[C@@]1(CN3CCC1CC3)O2` [(1S,2R,4S)-5′-(2-[^125I]iodofuran-3-yl)-3′H-4-azaspiro[bicyclo[2.2.2]octane-2,2′-furo[2,3-b]pyridine]], for which, in data set [1], the “colliculus to cerebellum ratio” value was ~ 2.5.

With `O=C(Oc1ccc(Br)cc1)N1CCN2CCC1CC2` [SSR180711], the “inhibition of [^125I]iodo-ASEM binding by blocker” value at α7-nAChR [2] (cerebellum, P = 0.27) is listed as “the blockade was negligible”; on α7-nAChR [2] (superior and inferior colliculi and hippocampus, P < 0.01), “significantly inhibited”.

Regarding `O=S1(=O)c2cc(N3CCN4CCC3CC4)ccc2-c2cccc([125I])c21` [[^125I]iodo-ASEM, 3-(1,4-Diazabicyclo[3.2.2]nonan-4-yl)-6-[^125I]iododibenzo[b,d]thiophene 5,5-dioxide], the Ki on α7-nAChR [3] was 0.5 nM. On α4β2-nAChR, the “α7-nAChR Binding selectivity α7/α4β2” value is reported as 3,414. Besides, the Regional brain distribution in data set [4] (Cerebellum, 5 min) is on record as 4.25±0.42 %ID/g tissue; in data set [4] (Cerebellum, 20 min), 5.20±2.08 %ID/g tissue; in data set [4] (Cerebellum, 60 min), 2.56±0.35 %ID/g tissue; in data set [4] (Cerebellum, 120 min), 1.41±0.08 %ID/g tissue; in data set [4] (Cerebellum, 180 min), 0.76±0.15 %ID/g tissue; in data set [4] (Cerebellum, 240 min) it was 0.38±0.05 %ID/g tissue. Also, the Regional brain distribution in data set [4] (Cerebellum, 360 min) was found to be 0.21±0.04 %ID/g tissue; in data set [4] (Cortex, 5 min), 4.78±0.47 %ID/g tissue; in data set [4] (Cortex, 20 min) it was 6.25±0.28 %ID/g tissue; in data set [4] (Cortex, 60 min), 6.50±0.57 %ID/g tissue; in data set [4] (Cortex, 120 min), 4.29±0.42 %ID/g tissue; in data set [4] (Cortex, 180 min), 2.74±0.55 %ID/g tissue. The Regional brain distribution in data set [4] (Cortex, 240 min) turned out to be 1.40±0.06 %ID/g tissue; in data set [4] (Cortex, 360 min), 0.72±0.12 %ID/g tissue; in data set [4] (Hippocampus, 5 min) it was 3.63±0.40 %ID/g tissue; in data set [4] (Hippocampus, 20 min), 5.09±0.86 %ID/g tissue; in data set [4] (Hippocampus, 60 min), 4.40±0.12 %ID/g tissue; in data set [4] (Hippocampus, 120 min) it was 3.40±2.03 %ID/g tissue. The Regional brain distribution in data set [4] (Hippocampus, 180 min) came to 2.66±0.58 %ID/g tissue; in data set [4] (Hippocampus, 240 min) it was 1.70±0.28 %ID/g tissue; in data set [4] (Hippocampus, 360 min), 0.97±0.12 %ID/g tissue; in data set [4] (Rest of brain, 5 min), 3.89±0.42 %ID/g tissue; in data set [4] (Rest of brain, 20 min), 4.90±0.24 %ID/g tissue; in data set [4] (Rest of brain, 60 min), 4.60±0.18 %ID/g tissue. In addition, the Regional brain distribution in data set [4] (Rest of brain, 120 min) came to 3.24±0.26 %ID/g tissue; in data set [4] (Rest of brain, 180 min), 2.09±0.40 %ID/g tissue; in data set [4] (Rest of brain, 360 min), 0.57±0.05 %ID/g tissue; in data set [4] (Superior & inferior Colliculi, 5 min), 4.09±0.71 %ID/g tissue; in data set [4] (Superior & inferior Colliculi, 20 min), 5.50±0.51 %ID/g tissue; in data set [4] (Superior & inferior Colliculi, 60 min), 5.14±0.20 %ID/g tissue. The Regional brain distribution is 4.37±0.57 %ID/g tissue in data set [4] (Superior & inferior Colliculi, 120 min); 3.16±0.75 %ID/g tissue in data set [4] (Superior & inferior Colliculi, 180 min); 1.50±0.28 %ID/g tissue in data set [4] (Superior & inferior Colliculi, 240 min); 0.87±0.08 %ID/g tissue in data set [4] (Superior & inferior Colliculi, 360 min). Further, the “colliculus to cerebellum ratio, maximum” value in data set [4] (at 180 min post-injection, CD-1 mice) is on record as 4.2.

For `O=c1cccc2n1C[C@@H]1CNC[C@H]2C1` [cytisine], the “reduction of [^125I]iodo-ASEM accumulation in mouse brain by blocker” value on α7-nAChR [2] (cytisine 0.5 mg/kg s.c.) is given as “neither cytisine nor ondansetron reduced”.

For the molecule `O=S1(=O)c2cc(N3CCN4CCC3CC4)ccc2-c2cccc(I)c21` [iodo-ASEM], the Ki on α7-nAChR [3] (α7 (rat), HEK-293 membranes, [^3H]epibatidine, mean ± SEM (n=3)) was found to be 0.5 ± 0.2 nM; on α3β4-nAChR (α3β4 (human), HEK-293 membranes, [^3H]epibatidine, mean ± SEM (n=3)), 45 ± 8 nM; at α4β2-nAChR (α4β2 (human), HEK-293 membranes, [^3H]epibatidine, mean ± SEM (n=3)) it was 1710 ± 373 nM. Besides, at α3β4-nAChR (ratio of Ki values), the “α7-nAChR Binding selectivity α7/α3β4” value is reported as “α7/α3β4 = 90”. Besides, the “α7-nAChR Binding selectivity α7/α4β2” value at α4β2-nAChR is listed as “α7/α4β2 = 3,414”.

For `Cc1nccn1CC1CCc2c(c3ccccc3n2C)C1=O` (centres unmarked) [ondansetron], the “reduction of [^125I]iodo-ASEM accumulation in mouse brain by blocker” value on α7-nAChR [2] (ondansetron 2 mg/kg s.c.) is given as “neither cytisine nor ondansetron reduced”.

A word on the Ki: it is the equilibrium dissociation constant of an inhibitor or competing ligand from its target.
